High-throughput results from PubChem BioAssay.
TRPC4 act = TRPC4 (mouse) channel activation. Q9QUQ5. HEK293 TRPC4beta/mu-opioid, Fluo4 calcium fluorescence; hits give high values. B-score at 10 µM. 310,000 compounds, 0.49% hits. AID 2237;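 active means B-score above 5 SD of library B-scores, and initial fluorescence ratio not above library mean plus 5 SD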;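 further: positive B-score marks a calcium rise read as TRPC4 activation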
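Incubation: 45 min room-temperature Fluo4 loading, 110 s read / System: HEK293 cells stably co-expressing mouse TRPC4beta and mu-opioid receptor / Signal: Fluo4 fluorescence, kinetic / Control set: buffer (low) and maximal DAMGO (high) / Measure: integrated baseline-normalised fluorescence ratio, converted to per-well B score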
TRPC4 PAM = allosteric potentiators of mouse TRPC4 channel; 310,000 compounds, 0.42% hits; B-score at 10 µM; HEK293 TRPC4beta/mu-opioid, DAMGO EC20, Fluo-4 Ca2+ flux; hits give high values; Q9QUQ5;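 active means B-score of calcium response area above 5 SD of library B-scores, with initial fluorescence ratio within 5 SD of library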
TRPC4 block = inhibitors of mouse TRPC4 channel. 300,000 compounds, 0.39% hits. HEK293 TRPC4beta/mu-opioid, DAMGO-evoked Fluo4 calcium flux; hits give low values. B-score at 10 µM. Q9QUQ5;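 active means B-score over 3 SD under the library average, no early fluorescence shift, positive overall ratio signal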
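Assay system: HEK293 cells with stable TRPC4beta plus mu-opioid receptor expression; Probe or stimulus: DAMGO in two steps, submaximal then maximal; Dosing: single-point compound dosing; Measured by: Fluo4 calcium-dye fluorescence, kinetic read; Read-out basis: B score from integrated Fluo4 fluorescence ratio.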
TRPC6 inhibitor = mouse TRPC6 channel inhibition; Q61143; B-score at 10 µM; 310,000 compounds, 1.1% hits; AID 2553; HEK293-TRPC6, membrane potential dye, ACh-evoked depolarization; hits give low values;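 active means B-score under library mean minus 3 SD, initial fluorescence not abnormally high, positive integrated signal ratio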;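 further: B-score derived from integrated fluorescence ratio over the kinetic read; more negative B-score means stronger inhibition of depolarization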
Platelet DG rel = platelet dense granule release activity. inhibition, %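 (compounds screened at 7.5 µM in platelet-rich plasma)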. 300,000 compounds, 0.22% hits. AID 1663. human platelet-rich plasma, SFLLRN dense granule ATP release, luminescence;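 active means mean replicate score, as percent of positive control, at or above 50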
TRPC6 activator = activates the mouse TRPC6 cation channel; Q61143; HEK293-TRPC6 membrane potential dye fluorescence; hits give high values; B-score at 10 µM; 310,000 compounds, 0.13% hits;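 active means B-score of the integrated fluorescence ratio above library mean plus 3 SD, and starting fluorescence ratio within library mean plus 5 SD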;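 further: higher score means more depolarization so channel activation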
Numbers stand for hits. In the library only some 2.5% were active in any assay of this set; here they are far more common.

Screening CN1CCCCC1CCN1c2ccccc2Sc2ccc(S(C)=O)cc21 (configuration not stated) returned TRPC4 act inactive, TRPC4 PAM inactive, TRPC4 block inactive, TRPC6 inhibitor -7.48, Platelet DG rel inactive and TRPC6 activator inactive.
Screening C/C(=N\O)C(=O)OC1CC(C)CCC1C(C)C (configuration not stated) returned TRPC4 act inactive, TRPC4 PAM 13, TRPC4 block inactive, TRPC6 inhibitor inactive, Platelet DG rel inactive and TRPC6 activator inactive.
O=C(/C=C/c1ccc(Cl)cc1)N(Cc1ccccc1)C1CCS(=O)(=O)C1 (configuration not stated) was read as TRPC4 act inactive, TRPC4 PAM 20, TRPC4 block inactive, TRPC6 inhibitor inactive, Platelet DG rel inactive and TRPC6 activator inactive.
`CC(OC(=O)c1ccc2c(c1)S(=O)(=O)c1ccccc1C2=O)C(N)=O` (configuration not stated) gave TRPC4 act inactive, TRPC4 PAM inactive, TRPC4 block inactive, TRPC6 inhibitor inactive, Platelet DG rel inactive and TRPC6 activator inactive.
For CN(C(=O)c1ccc(OC2CCN(CCc3ccccc3)CC2)cc1)C1CCCCC1 the results were TRPC4 act inactive, TRPC4 PAM inactive, TRPC4 block -6, TRPC6 inhibitor inactive, Platelet DG rel inactive and TRPC6 activator inactive.
For COc1ccc(-c2nn(-c3ccccc3)cc2CNC(C)Cn2cncn2)c(F)c1 (configuration not stated) the results were TRPC4 act inactive, TRPC4 PAM inactive, TRPC4 block inactive, TRPC6 inhibitor inactive, Platelet DG rel inactive and TRPC6 activator inactive.
`CN(C)/C=C1\C(=O)N(c2ccc([N+](=O)[O-])cc2)N=C1c1ccccc1` gave TRPC4 act 47, TRPC4 PAM inactive, TRPC4 block -6, TRPC6 inhibitor inactive, Platelet DG rel inactive and TRPC6 activator inactive.
For O=C(N/N=C\c1ccccn1)C1COc2cc3ccccc3cc2O1 (configuration not stated) the results were TRPC4 act 53, TRPC4 PAM inactive, TRPC4 block inactive, TRPC6 inhibitor inactive, Platelet DG rel inactive and TRPC6 activator inactive.
Screening CCN(CC)CCOC(c1ccccc1)c1ccc(C)cc1 (configuration not stated) returned TRPC4 act inactive, TRPC4 PAM inactive, TRPC4 block inactive, TRPC6 inhibitor inactive, Platelet DG rel inactive and TRPC6 activator inactive.
CCOC(=O)c1c(C(=O)OCC)c(C)n(CCc2ccc(OC)c(OC)c2)c1C was read as TRPC4 act inactive, TRPC4 PAM inactive, TRPC4 block inactive, TRPC6 inhibitor inactive, Platelet DG rel inactive and TRPC6 activator inactive.
Screening N=c1sccn1CC(=O)Nc1cc(S(=O)(=O)N2CCCC2)ccc1Cl returned TRPC4 act inactive, TRPC4 PAM inactive, TRPC4 block inactive, TRPC6 inhibitor inactive, Platelet DG rel inactive and TRPC6 activator inactive.
For NC(=O)C(c1ccc(Cl)cc1Cl)c1ncc(C(F)(F)F)cc1Cl (configuration not stated) the results were TRPC4 act inactive, TRPC4 PAM 14, TRPC4 block inactive, TRPC6 inhibitor inactive, Platelet DG rel inactive and TRPC6 activator inactive.
`CCc1c(C(=O)N2CCN(c3ccccc3F)CC2)[nH]c(C)c1C(C)=O` gave TRPC4 act inactive, TRPC4 PAM inactive, TRPC4 block inactive, TRPC6 inhibitor inactive, Platelet DG rel inactive and TRPC6 activator inactive.
`O=C(CN(C(=O)c1csnn1)c1cccc(C(F)(F)F)c1)NCc1ccc(F)cc1` gave TRPC4 act inactive, TRPC4 PAM inactive, TRPC4 block inactive, TRPC6 inhibitor inactive, Platelet DG rel inactive and TRPC6 activator inactive.
`CC(C)N1C[C@@]23C=C[C@@H](O2)C(C(=O)OCc2ccccc2)[C@H]3C1=O` (some centres not stated) gave TRPC4 act inactive, TRPC4 PAM inactive, TRPC4 block inactive, TRPC6 inhibitor inactive, Platelet DG rel 56 and TRPC6 activator inactive.
Cc1c(CCOC(=O)c2cccc([N+](=O)[O-])c2)sc[n+]1CC(=O)c1ccccc1 was read as TRPC4 act inactive, TRPC4 PAM inactive, TRPC4 block -6, TRPC6 inhibitor inactive, Platelet DG rel inactive and TRPC6 activator inactive.
N#Cc1cccc2c1-c1ccccc1/C2=N/NC(N)=O was read as TRPC4 act inactive, TRPC4 PAM inactive, TRPC4 block -6, TRPC6 inhibitor inactive, Platelet DG rel inactive and TRPC6 activator inactive.
Screening O=C(NCc1n[nH]c(=O)c2ccccc12)C1CC(=O)N(c2ccccc2)C1 (configuration not stated) returned TRPC4 act inactive, TRPC4 PAM inactive, TRPC4 block inactive, TRPC6 inhibitor inactive, Platelet DG rel inactive and TRPC6 activator inactive.
`NC(=NC1CCCCC1)c1ccc(Cl)cc1` gave TRPC4 act inactive, TRPC4 PAM inactive, TRPC4 block -5, TRPC6 inhibitor inactive, Platelet DG rel inactive and TRPC6 activator inactive.
For Cc1ncc(CN2CCC(CO)(CCc3ccccc3)CC2)s1 the results were TRPC4 act 73, TRPC4 PAM inactive, TRPC4 block inactive, TRPC6 inhibitor inactive, Platelet DG rel inactive and TRPC6 activator inactive.
For Cc1nnc(NC(=O)CSc2nc3c(c(=O)n(C)c(=O)n3C)n2C(C)C)s1 the results were TRPC4 act inactive, TRPC4 PAM inactive, TRPC4 block inactive, TRPC6 inhibitor inactive, Platelet DG rel inactive and TRPC6 activator inactive.
For CN1CCN(C(=O)c2ccc(C(C)(C)C)cc2)CC1 the results were TRPC4 act inactive, TRPC4 PAM inactive, TRPC4 block inactive, TRPC6 inhibitor inactive, Platelet DG rel inactive and TRPC6 activator inactive.
O=C(/C=C/c1ccc(Cl)cc1Cl)N(Cc1ccccc1)C1CCS(=O)(=O)C1 (configuration not stated) was read as TRPC4 act inactive, TRPC4 PAM inactive, TRPC4 block inactive, TRPC6 inhibitor inactive, Platelet DG rel inactive and TRPC6 activator inactive.
Screening CN(C)CCCN(C(=O)CCOc1ccccc1)c1nc2c(F)cccc2s1 returned TRPC4 act inactive, TRPC4 PAM inactive, TRPC4 block inactive, TRPC6 inhibitor -5.11, Platelet DG rel inactive and TRPC6 activator inactive.
`CCOc1ccc(OCC(=O)OCC(=O)NNC(=O)c2ccc([N+](=O)[O-])cc2)cc1` gave TRPC4 act inactive, TRPC4 PAM inactive, TRPC4 block inactive, TRPC6 inhibitor inactive, Platelet DG rel inactive and TRPC6 activator inactive.
For Cc1cc(Cl)c(OCCCCNC(C)(C)C)c(Br)c1 the results were TRPC4 act inactive, TRPC4 PAM inactive, TRPC4 block inactive, TRPC6 inhibitor inactive, Platelet DG rel inactive and TRPC6 activator 12.4.
CN(CCc1ccccn1)c1ccc([N+](=O)[O-])cn1 was read as TRPC4 act 189, TRPC4 PAM inactive, TRPC4 block inactive, TRPC6 inhibitor inactive, Platelet DG rel inactive and TRPC6 activator inactive.
COc1ccc2cc3cc(C(=O)NCC4COc5ccccc5O4)oc3nc2c1 (configuration not stated) was read as TRPC4 act inactive, TRPC4 PAM inactive, TRPC4 block inactive, TRPC6 inhibitor inactive, Platelet DG rel inactive and TRPC6 activator inactive.
